Results on one compound are retold here after ChEMBL document CHEMBL4138314, “Synthesis and Evaluation of N-Phenyl-3-sulfamoyl-benzamide Derivatives as Capsid Assembly Modulators Inhibiting Hepatitis B Virus (HBV)” (J Med Chem, 2018).

The target of one series is Cytochrome P450 2C19 (Homo sapiens, UniProt P33261). Briefly: Inhibition of CYP2C19 (unknown origin). Type of series: ADME.
Another series has as its system Mus musculus. Briefly: Hepatotoxicity in chimeric mouse with humanized liver infected with HBV genotype D assessed as decrease in human albumin level in mouse serum at 200 mg/kg, sc qd for 28 days. The series is classed as toxicity, organism-based. The settings on record: in vivo, 672 h. In outline: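 Cytotoxicity to human hepatocytes was judged in HBV genotype D-infected chimeric mice (≥70% human hepatocyte replacement) by tracking serum human albumin over time. Dosing was once daily for 28 days at 200 mg/kg s.c., with oral saline and oral entecavir 0.03 mg/kg as controls.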

The nature of series [1]: AUC (0 to 24 hrs) in humanized mouse at 50 mg/kg, sc for 8 days measured on day 8 post last dose by LC-MS/MS analysis. Type of series: ADME, organism-based. Also on record: time < 24 hr, dose 50 mg/kg, route subcutaneous. The settings on record: in vivo.
Another series deals with Salmonella typhimurium. Briefly: Genotoxicity in Salmonella typhimurium by Ames test. Type of series: toxicity, organism-based. The settings on record: salmonella enterica subsp. enterica serovar typhimurium. (In the Ames test, an excess of revertant colonies over the control signals mutagenicity.)
The nature of series [2]: Drug uptake in C57BL/6 mouse plasma at 50 mg/kg, sc after 24 hrs by LC-MS/MS analysis. Type of series: ADME, organism-based. In outline: (§1)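 C57BL/6 mice dosed subcutaneously once at 50 mg/kg, given to bypass first-pass metabolism; compound measured in plasma (ng/mL) and liver (ng/g) 24 h after dosing.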
The next series has as its system HBV genotype D. Briefly: Antiviral activity against HBV genotype D infected in chimeric mouse with humanized liver assessed as reduction in HBeAg level at 200 mg/kg, sc qd for 28 days. Type of series: functional, organism-based. The conditions noted are these: hepatitis B virus genotype D. In outline:
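HBV genotype D-infected humanized-liver chimeric mice (≥70% human hepatocyte replacement) were dosed once daily for 28 days at 200 mg/kg s.c., with oral saline and oral entecavir 0.03 mg/kg as controls. Serum HBeAg and HBsAg were followed over the study.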

The next series concerns the target Cytochrome P450 3A4 (Homo sapiens, UniProt P08684). In words: Inhibition of CYP3A4 (unknown origin). Type of series: ADME.
A short description of series [3]: AUC (0 to infinity) in humanized mouse at 200 mg/kg, sc for 8 days measured on day 8 post last dose by LC-MS/MS analysis. The series is classed as ADME, organism-based. The arrangement: dose 200 mg/kg, route subcutaneous, time infinity. The conditions noted are these: in vivo.
Series [4] is described as follows: Half life in C57BL/6 mouse at 50 mg/kg, sc by LC-MS/MS analysis. The conditions noted are these: in vivo. The series is classed as ADME, organism-based.
The target of the next series is T1, Cytochrome P450 2C8 (Homo sapiens, UniProt P10632).
T1 sequence (P10632 whole entry): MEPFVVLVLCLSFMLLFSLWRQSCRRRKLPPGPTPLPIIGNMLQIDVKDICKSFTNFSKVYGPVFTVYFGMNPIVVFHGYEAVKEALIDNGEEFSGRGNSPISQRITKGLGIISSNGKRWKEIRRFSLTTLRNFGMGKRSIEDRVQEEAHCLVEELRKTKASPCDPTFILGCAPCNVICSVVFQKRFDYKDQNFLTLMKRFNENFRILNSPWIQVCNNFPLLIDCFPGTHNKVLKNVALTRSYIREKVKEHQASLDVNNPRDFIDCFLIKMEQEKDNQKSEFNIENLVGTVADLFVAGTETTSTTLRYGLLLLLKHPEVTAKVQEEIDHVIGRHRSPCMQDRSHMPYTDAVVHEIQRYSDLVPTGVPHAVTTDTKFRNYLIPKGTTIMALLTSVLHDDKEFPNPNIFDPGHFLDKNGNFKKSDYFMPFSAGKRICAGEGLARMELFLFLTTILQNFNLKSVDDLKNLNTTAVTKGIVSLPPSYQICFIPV
Briefly: Inhibition of CYP2C8 (unknown origin). The series is classed as ADME.

Another series addresses T2, Cytochrome P450 1A2 (Homo sapiens, UniProt P05177).
T2 sequence (P05177 whole entry): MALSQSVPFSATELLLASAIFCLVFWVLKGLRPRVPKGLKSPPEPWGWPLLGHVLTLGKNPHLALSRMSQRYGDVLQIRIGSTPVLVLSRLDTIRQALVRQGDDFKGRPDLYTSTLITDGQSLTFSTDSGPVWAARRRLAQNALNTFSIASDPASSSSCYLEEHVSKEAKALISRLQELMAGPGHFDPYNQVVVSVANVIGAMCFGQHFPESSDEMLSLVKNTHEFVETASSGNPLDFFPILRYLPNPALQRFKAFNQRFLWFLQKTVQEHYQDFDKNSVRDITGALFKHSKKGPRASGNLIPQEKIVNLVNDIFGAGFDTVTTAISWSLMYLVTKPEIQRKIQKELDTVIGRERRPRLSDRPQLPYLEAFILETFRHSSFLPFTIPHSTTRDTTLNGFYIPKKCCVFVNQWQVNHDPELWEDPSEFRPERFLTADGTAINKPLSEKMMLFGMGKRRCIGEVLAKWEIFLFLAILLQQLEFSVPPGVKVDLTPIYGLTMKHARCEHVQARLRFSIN
Briefly: Inhibition of CYP1A2 (unknown origin). The series is classed as ADME.

Another series addresses Cytochrome P450 2C9 (Homo sapiens, UniProt P11712). In words: Inhibition of CYP2C9 (unknown origin). The series is classed as ADME.
Series [5] is described as follows: AUC (0 to infinity) in humanized mouse at 50 mg/kg, sc for 8 days measured on day 8 post last dose by LC-MS/MS analysis. Type of series: ADME, organism-based. The arrangement: dose 50 mg/kg, time infinity, route subcutaneous. The conditions noted are these: in vivo.
Series [6] can be described thus: Half life in humanized mouse at 50 mg/kg, sc for 8 days measured on day 8 post last dose by LC-MS/MS analysis. Type of series: ADME, organism-based. The settings on record: in vivo.
Series [7] is described as follows: Tmax in C57BL/6 mouse at 10 mg/kg, po by LC-MS/MS analysis. Type of series: ADME, organism-based. The conditions noted are these: in vivo. In outline: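 Single-dose PK in C57BL/6 mice given compound intravenously and orally, with oral doses of 10 and 50 mg/kg. Plasma clearance, volume of distribution and oral bioavailability were derived from the plasma profiles.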

Series [8] in a line: Drug metabolism in mouse liver microsomes at 1 uM after 15 mins by LC-MS/MS analysis. Type of series: ADME, microsome. The conditions noted are these: read-out: Drug metabolism. In outline:
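Compound incubated 15 min with human or mouse liver microsomes; stability expressed as percent turnover (metabolised) at 15 min.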
(Liver microsomes are a subcellular fraction often used to study metabolism.)

The nature of series [9]: Drug uptake in C57BL/6 mouse liver at 50 mg/kg, sc after 24 hrs by LC-MS/MS analysis. The series is classed as ADME, organism-based. The conditions noted are these: read-out: Drug uptake. In outline:
as §1

Series [10] can be described thus: Tmax in humanized mouse at 50 mg/kg, sc for 8 days measured on day 8 post last dose by LC-MS/MS analysis. The series is classed as ADME, organism-based. The settings on record: in vivo.
In another series the target is hERG (Homo sapiens, UniProt Q12809). In words: Inhibition of human ERG at 3 uM by automated patch clamp assay (reference value: 14%). In general terms: Patch clamp records ionic current or voltage across a cell membrane.
The nature of series [11]: AUC (0 to infinity) in humanized mouse at 200 mg/kg, sc measured on day 1 post dose by LC-MS/MS analysis. Type of series: ADME, organism-based. The arrangement: dose 200 mg/kg, route subcutaneous, time infinity. The settings on record: in vivo.
The nature of series [12]: Kinetic solubility of the compound at pH 7.4 after 4 hrs by UPLC-UV analysis. The conditions noted are these: buffer, read-out: Kinetic_solubility. Type of series: physicochemical.
A short description of series [13]: Bioavailability in C57BL/6 mouse at 50 mg/kg, sc by LC-MS/MS analysis. The conditions noted are these: in vivo. Type of series: ADME, organism-based.
Series [14] can be described thus: Tmax in humanized mouse at 50 mg/kg, sc measured on day 1 post dose by LC-MS/MS analysis. The series is classed as ADME, organism-based. The conditions noted are these: in vivo.
For a further series, the system named is MDR1 (P-gp). In words: Apparent permeability in pig LLC-PK1 cells expressing human MDR1 from apical to basolateral side in absence of P-gp inhibitor GF-120918. Type of series: ADME, cell-based, Sus scrofa. In outline: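 LLC-PK1-MDR1 monolayers; apical-to-basolateral apparent permeability measured without the P-gp inhibitor GF-120,918, run in parallel with an inhibitor-containing arm to form a +GF/−GF ratio.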

≈ marks a conversion by molar mass, not a printed value. Calls of active or inactive are those of the source. The rule behind the calls is not given here.

Chain of Cytochrome P450 3A4 (P08684 whole entry): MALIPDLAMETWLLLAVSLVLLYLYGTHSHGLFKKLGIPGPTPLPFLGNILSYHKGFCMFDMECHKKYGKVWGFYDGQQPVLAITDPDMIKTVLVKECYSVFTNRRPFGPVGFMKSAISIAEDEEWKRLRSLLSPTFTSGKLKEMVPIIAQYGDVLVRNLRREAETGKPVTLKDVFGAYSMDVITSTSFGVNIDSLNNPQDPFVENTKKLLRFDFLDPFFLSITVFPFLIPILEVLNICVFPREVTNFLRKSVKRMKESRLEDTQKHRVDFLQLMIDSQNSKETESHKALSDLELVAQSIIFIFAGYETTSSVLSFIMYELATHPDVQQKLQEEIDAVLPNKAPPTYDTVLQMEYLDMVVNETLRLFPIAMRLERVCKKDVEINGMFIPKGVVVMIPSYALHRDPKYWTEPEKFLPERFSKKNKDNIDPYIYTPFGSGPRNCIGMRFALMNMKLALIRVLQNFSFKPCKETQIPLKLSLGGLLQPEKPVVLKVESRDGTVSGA
Chain of Cytochrome P450 2C9 (P11712 whole entry): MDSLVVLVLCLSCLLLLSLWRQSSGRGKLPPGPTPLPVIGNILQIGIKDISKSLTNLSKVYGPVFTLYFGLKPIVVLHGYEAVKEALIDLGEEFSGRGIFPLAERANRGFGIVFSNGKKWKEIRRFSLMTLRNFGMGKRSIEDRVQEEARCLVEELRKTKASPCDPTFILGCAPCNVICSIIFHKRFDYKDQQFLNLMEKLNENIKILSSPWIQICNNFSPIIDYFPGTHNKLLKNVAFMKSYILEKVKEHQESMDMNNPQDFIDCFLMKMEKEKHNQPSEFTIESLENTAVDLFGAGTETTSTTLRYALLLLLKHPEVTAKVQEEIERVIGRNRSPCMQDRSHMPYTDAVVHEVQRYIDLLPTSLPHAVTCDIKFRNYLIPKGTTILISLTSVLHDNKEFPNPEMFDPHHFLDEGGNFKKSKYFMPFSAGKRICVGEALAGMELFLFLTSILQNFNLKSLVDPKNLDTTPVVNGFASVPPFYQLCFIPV
Chain of Cytochrome P450 2C19 (P33261 whole entry): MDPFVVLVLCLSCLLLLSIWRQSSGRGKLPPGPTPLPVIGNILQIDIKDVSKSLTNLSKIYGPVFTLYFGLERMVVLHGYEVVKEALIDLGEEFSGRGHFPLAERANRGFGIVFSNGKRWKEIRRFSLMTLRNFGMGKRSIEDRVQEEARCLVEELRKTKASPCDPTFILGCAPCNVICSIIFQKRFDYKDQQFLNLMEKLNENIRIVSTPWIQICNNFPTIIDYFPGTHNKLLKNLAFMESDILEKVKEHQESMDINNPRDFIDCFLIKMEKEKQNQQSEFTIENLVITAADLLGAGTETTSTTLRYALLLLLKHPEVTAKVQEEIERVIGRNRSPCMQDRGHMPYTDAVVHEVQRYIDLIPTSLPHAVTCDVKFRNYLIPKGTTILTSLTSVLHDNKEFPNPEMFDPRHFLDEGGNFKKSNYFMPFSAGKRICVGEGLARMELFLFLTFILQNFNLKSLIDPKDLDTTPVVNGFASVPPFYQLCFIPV
Chain of hERG (Q12809 whole entry): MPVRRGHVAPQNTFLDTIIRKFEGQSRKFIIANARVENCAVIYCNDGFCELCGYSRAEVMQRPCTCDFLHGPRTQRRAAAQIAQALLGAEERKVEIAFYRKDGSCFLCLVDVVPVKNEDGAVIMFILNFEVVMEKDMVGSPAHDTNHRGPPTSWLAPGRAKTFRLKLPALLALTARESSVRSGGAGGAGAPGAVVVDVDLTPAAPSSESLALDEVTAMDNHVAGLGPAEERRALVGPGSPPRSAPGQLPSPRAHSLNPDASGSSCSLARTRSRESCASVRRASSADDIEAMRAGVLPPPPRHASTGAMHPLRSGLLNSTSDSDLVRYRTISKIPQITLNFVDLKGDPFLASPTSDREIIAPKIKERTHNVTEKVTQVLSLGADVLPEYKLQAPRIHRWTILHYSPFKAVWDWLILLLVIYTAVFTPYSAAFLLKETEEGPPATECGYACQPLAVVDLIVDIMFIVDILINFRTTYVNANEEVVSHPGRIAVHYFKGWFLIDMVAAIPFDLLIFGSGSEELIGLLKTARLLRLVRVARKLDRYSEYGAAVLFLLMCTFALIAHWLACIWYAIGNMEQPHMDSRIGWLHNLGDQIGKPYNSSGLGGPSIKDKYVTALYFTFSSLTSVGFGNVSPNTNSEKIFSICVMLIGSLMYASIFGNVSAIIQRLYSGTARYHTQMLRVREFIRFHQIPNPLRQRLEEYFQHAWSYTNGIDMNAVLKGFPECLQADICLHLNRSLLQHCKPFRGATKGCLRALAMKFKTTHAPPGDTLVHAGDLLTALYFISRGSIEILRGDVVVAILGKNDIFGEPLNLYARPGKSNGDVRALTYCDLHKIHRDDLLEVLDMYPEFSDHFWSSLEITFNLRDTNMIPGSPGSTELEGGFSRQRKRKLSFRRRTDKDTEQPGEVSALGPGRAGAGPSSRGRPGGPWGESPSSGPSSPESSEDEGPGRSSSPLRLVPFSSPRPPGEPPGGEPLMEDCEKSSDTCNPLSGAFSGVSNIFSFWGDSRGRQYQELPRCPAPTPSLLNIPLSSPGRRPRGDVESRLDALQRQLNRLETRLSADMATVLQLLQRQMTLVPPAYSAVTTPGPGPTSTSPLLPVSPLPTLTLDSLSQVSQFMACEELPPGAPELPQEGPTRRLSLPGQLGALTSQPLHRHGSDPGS

The term IC50 denotes the concentration that inhibits the measured activity by half. The AUC is the area under the concentration-time curve, a measure of exposure. Read a low AUC as less exposure. Usually AUC(0-inf) stands for total exposure, with the tail of the curve extrapolated. A high value points to more exposure. As usually defined, the half-life is how long it takes for the measured level to halve. Read a high half-life as slow loss. The term Tmax denotes the time at which the peak concentration occurs. In general, inhibition refers to the change of the read-out against control, counted positive when it falls. A higher inhibition goes with a strong effect. As usually defined, the bioavailability is dose-corrected exposure relative to a reference, in per cent. What is called Papp A→B is how fast a substance crosses the layer from the apical side. As for `Cc1cc(NC(=O)c2cccc(S(=O)(=O)N[C@H]3CCOC3)c2)ccc1F`, the IC50 against Cytochrome P450 2C19, at Cytochrome P450 3A4, against Cytochrome P450 2C8, against Cytochrome P450 1A2 and against Cytochrome P450 2C9 was more than 10 µM each time. Further, the Activity entry with Mus musculus and with Salmonella typhimurium was “Non-Toxic” in each case. The compound also registered an AUC at 24 h in series [1] of 19200 ng·h/mL. The results for the concentration at 24 h in [2] and in series [9] were 102 ng/mL and 1300 ng/g, respectively. The outcome with HBV genotype D was inactive. Moreover, the area under the curve AUC(0-inf) in series [3] is 119 µg·h/mL; in [5] it was 20700 ng·h/mL; in series [11] it was 12700 ng·h/mL. Moreover, the half-life is 318 min in series [4] and 372 min in series [6]. The Tmax in series [7] worked out at 30 min; in series [10], 48 min; in series [14], 1 h. The metabolised at 0.25 h, 1 µM in series [8] was determined as 51%. Also, on hERG, the inhibition at 3 µM was 31%. In addition, the solubility kinetic at 4 h in series [12] is 82 µM (≈ 31 µg/mL). The bioavailability in series [13] amounted to 68%. Besides, the Papp A→B in the series on MDR1 (P-gp) stood at 7.3 ×10⁻⁶ cm/s.
